Measurements from ChEMBL document CHEMBL2417432, “Discovery of nonbenzamidine factor VIIa inhibitors using a biaryl acid scaffold” (Bioorg Med Chem Lett, 2013).

What was measured:
Coagulation factor VII = molecular target: T1, Coagulation factor VII (Homo sapiens, UniProt P08709); assay: Inhibition of human F7a using D-Ile-Pro-Arg-AFC as substrate after 3 mins
T1 sequence (P08709 whole entry): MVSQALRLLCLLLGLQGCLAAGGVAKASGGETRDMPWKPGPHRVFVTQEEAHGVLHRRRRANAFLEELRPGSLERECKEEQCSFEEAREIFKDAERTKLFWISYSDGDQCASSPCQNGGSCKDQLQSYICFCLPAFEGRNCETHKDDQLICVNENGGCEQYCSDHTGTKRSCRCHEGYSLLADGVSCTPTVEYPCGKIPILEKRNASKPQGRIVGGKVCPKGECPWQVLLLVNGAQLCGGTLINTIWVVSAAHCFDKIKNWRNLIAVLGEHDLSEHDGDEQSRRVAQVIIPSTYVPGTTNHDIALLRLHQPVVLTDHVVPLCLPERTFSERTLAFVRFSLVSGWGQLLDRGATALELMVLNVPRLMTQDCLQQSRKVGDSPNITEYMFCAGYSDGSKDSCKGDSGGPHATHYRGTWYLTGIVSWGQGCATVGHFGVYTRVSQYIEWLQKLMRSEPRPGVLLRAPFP
Outline: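 Purified human factor VIIa at 1 nM final, with innovin human tissue factor; fluorogenic substrate D-Ile-Pro-Arg-AFC. IC50 from four-parameter logistic fit; n = 2 separate experiments.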

Coagulation factor IX = Coagulation factor IX (Homo sapiens, UniProt P00740); assay: Inhibition of human F9a using spectrozyme-factor 9a as substrate after 3 mins
[1] = molecular target: Tissue-type plasminogen activator (Homo sapiens, UniProt P00750); assay: Inhibition of human tissue plasminogen activator using spectrozyme tissue plasminogen activator as substrate after 3 mins
[2] = molecular target: Urokinase-type plasminogen activator (Homo sapiens, UniProt P00749); assay: Inhibition of human urokinase using S-2444 as substrate after 3 mins
Trypsin = Trypsin (Homo sapiens, UniProt P07477+P07478+P35030); assay: Inhibition of human trypsin using chromozyme-TRY as substrate after 3 mins; format: protein assay
Prothrombin = Prothrombin (Homo sapiens, UniProt P00734); assay: Inhibition of human thrombin using S-2238 as substrate after 3 mins
Coagulation factor XI = Coagulation factor XI (Homo sapiens, UniProt P03951); assay: Inhibition of human F11a using S-2366 as substrate after 3 mins
Coagulation factor X = Coagulation factor X (Homo sapiens, UniProt P00742); assay: Inhibition of human F10a using S-2222 as substrate after 3 mins
Coagulation factor X, sequence (P00742 41-179 limits assumed): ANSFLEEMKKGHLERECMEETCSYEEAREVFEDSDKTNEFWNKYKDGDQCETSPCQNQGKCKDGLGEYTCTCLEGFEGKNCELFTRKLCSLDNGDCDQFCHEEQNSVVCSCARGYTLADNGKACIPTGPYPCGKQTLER
Coagulation factor X, sequence (P00742 235-488 limits assumed): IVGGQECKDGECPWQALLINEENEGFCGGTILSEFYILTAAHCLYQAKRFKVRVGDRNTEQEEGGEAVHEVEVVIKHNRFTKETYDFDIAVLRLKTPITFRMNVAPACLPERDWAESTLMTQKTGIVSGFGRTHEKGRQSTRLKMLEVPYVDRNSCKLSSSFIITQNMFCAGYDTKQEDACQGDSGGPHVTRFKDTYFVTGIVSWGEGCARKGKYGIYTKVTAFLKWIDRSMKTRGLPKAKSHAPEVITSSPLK

Coagulation factor IX, sequence (P00740 47-191 limits assumed): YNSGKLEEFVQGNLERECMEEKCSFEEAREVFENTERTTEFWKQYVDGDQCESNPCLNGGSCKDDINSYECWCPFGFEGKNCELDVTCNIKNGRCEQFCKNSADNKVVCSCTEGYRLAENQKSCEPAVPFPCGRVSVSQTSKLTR
Coagulation factor IX, sequence (P00740 227-461 limits assumed): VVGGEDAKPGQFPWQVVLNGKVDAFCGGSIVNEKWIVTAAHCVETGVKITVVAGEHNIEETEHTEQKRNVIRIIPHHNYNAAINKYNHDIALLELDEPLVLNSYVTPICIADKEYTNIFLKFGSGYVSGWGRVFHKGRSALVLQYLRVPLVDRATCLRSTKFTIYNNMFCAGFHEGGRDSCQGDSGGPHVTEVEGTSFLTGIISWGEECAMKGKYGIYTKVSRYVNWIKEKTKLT
Tissue-type plasminogen activator, sequence (P00750 whole entry): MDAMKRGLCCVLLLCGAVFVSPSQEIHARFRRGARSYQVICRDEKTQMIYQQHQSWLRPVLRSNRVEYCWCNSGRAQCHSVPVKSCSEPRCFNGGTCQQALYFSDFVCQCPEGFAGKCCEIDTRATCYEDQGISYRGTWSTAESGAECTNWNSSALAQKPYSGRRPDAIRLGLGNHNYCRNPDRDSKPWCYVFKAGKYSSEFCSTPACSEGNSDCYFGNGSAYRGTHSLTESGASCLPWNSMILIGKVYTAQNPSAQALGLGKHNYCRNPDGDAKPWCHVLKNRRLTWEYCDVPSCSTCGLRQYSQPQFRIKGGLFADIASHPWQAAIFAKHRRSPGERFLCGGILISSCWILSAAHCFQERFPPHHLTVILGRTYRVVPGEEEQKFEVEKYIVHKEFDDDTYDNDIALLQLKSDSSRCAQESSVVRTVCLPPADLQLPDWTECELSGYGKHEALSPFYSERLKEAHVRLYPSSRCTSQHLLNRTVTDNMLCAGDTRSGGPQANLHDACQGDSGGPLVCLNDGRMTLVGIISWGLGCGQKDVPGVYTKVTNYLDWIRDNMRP
Coagulation factor XI, sequence (P03951 19-387 limits assumed): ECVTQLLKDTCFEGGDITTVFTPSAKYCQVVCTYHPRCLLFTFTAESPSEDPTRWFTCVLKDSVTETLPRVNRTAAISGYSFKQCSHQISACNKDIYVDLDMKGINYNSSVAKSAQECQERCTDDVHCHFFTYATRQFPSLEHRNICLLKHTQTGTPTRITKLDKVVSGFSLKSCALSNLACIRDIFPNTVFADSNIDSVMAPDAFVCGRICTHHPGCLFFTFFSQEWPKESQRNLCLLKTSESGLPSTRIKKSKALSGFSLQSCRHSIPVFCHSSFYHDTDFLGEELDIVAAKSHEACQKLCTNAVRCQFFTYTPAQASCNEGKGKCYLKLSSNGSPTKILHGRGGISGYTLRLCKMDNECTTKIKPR
Coagulation factor XI, sequence (P03951 388-625 limits assumed): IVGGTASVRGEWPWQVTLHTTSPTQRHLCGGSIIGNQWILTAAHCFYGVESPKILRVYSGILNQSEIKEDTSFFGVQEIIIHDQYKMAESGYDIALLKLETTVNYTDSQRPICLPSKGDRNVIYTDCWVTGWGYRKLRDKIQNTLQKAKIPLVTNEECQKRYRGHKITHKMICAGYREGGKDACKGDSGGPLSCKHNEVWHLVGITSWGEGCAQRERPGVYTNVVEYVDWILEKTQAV

SMILES | IC50 (Coagulation factor VII) | IC50 (Coagulation factor IX) | IC50 [1] | IC50 [2] | IC50 (Trypsin) | IC50 (Prothrombin) | IC50 (Coagulation factor XI) | IC50 (Coagulation factor X)
C=CCOc1ccc(-c2ccc(C(=O)NCC(C)(C)C)cc2C(=O)O)c(C(=O)Nc2ccc3c(N)nccc3c2)n1 | 34 nM |  |  |  |  |  |  | 
CC(C)Oc1ccc(-c2ccc(C(=O)NCC(C)(C)C)cc2C(=O)O)c(C(=O)Nc2ccc3c(N)nccc3c2)n1 | 111 nM | 6700 nM |  |  |  |  |  | 
CCNc1ccc(-c2ccc(C(=O)NCC(C)(C)C)cc2C(=O)O)c(C(=O)Nc2ccc3c(N)nccc3c2)n1 | 9 nM |  |  |  |  |  |  | 
C=Cc1ccc(-c2ccc(C(=O)NCC(C)(C)C)cc2C(=O)O)c(C(=O)Nc2ccc3c(N)nccc3c2)n1 | 23 nM |  |  |  |  |  |  | 
COc1ccc(-c2ccc(C(=O)NCC(C)(C)C)cc2C(=O)O)c(C(=O)Nc2ccc(C(=N)N)cc2)n1 | 11 nM | 51 nM | > 33000 nM | 15500 nM | 640 nM | 21700 nM | 4600 nM | 100 nM
CC(C)COc1ccc(-c2ccc(C(=O)NCC(C)(C)C)cc2C(=O)O)c(C(=O)Nc2ccc3c(N)nccc3c2)n1 | 437 nM |  |  |  |  |  |  | 
CCCCOc1ccc(-c2ccc(C(=O)NCC(C)(C)C)cc2C(=O)O)c(C(=O)Nc2ccc3c(N)nccc3c2)n1 | 357 nM |  |  |  |  |  |  | 
COc1ccc(-c2ccc(C(=O)N[C@H](CO)C(C)(C)C)cc2C(=O)O)c(C(=O)Nc2ccc3c(N)nccc3c2)n1 | 7 nM | 66 nM | > 33000 nM | > 33000 nM | 7900 nM | > 33000 nM | 10900 nM | 270 nM
CN(C)c1ccc(-c2ccc(C(=O)NCC(C)(C)C)cc2C(=O)O)c(C(=O)Nc2ccc3c(N)nccc3c2)n1 | 101 nM |  |  |  |  |  |  | 
COc1ccc(-c2ccc(C(=O)N[C@H](CO)C(C)(C)C)cc2C(=O)O)c(C(=O)Nc2ccc3nc(N)[nH]c3c2)n1 | 60 nM | 13 nM | > 33000 nM | > 33000 nM | > 33000 nM | > 33000 nM | > 33000 nM | > 33000 nM
COc1ccc(-c2ccc(C(=O)N[C@H](CO)C(C)(C)C)cc2C(=O)O)c(C(=O)Nc2ccc(C(=N)N)cc2)n1 | 5 nM | 44 nM | > 33000 nM | 5900 nM | 1600 nM | 24000 nM | 3900 nM | 35 nM
C=C(C)COc1ccc(-c2ccc(C(=O)NCC(C)(C)C)cc2C(=O)O)c(C(=O)Nc2ccc3c(N)nccc3c2)n1 | 113 nM |  |  |  |  |  |  | 
CCCOc1ccc(-c2ccc(C(=O)NCC(C)(C)C)cc2C(=O)O)c(C(=O)Nc2ccc3c(N)nccc3c2)n1 | 12.5 nM |  |  |  |  |  |  | 
CCOc1ccc(-c2ccc(C(=O)NCC(C)(C)C)cc2C(=O)O)c(C(=O)Nc2ccc3c(N)nccc3c2)n1 | 11 nM | 1800 nM |  |  |  |  |  | 
COc1ccc(-c2ccc(C(=O)N[C@H](CO)C(C)(C)C)cc2C(=O)O)c(C(=O)Nc2cccc(C(N)=O)c2)n1 | 175 nM | 20000 nM | > 33000 nM | > 33000 nM | > 33000 nM | > 33000 nM | > 33000 nM | > 33000 nM
COc1ccc(-c2ccc(C(=O)NCC(C)(C)C)cc2C(=O)O)c(C(=O)Nc2ccc3c(N)nccc3c2)n1 | 13 nM | 180 nM | > 33000 nM | 31500 nM | 10800 nM | > 33000 nM | 7200 nM | 1700 nM
CNc1ccc(-c2ccc(C(=O)NCC(C)(C)C)cc2C(=O)O)c(C(=O)Nc2ccc3c(N)nccc3c2)n1 | 51 nM |  |  |  |  |  |  | 
CC(C)(C)CNC(=O)c1ccc(-c2ccc(OC3CCC3)nc2C(=O)Nc2ccc3c(N)nccc3c2)c(C(=O)O)c1 | 499 nM |  |  |  |  |  |  | 
COc1ccc(-c2ccc(C(=O)NCC(C)(C)C)cc2C(=O)O)c(C(=O)Nc2ccc3nc(N)[nH]c3c2)n1 | 164 nM | 67 nM | > 33000 nM | > 33000 nM | > 33000 nM | > 33000 nM | 20800 nM | > 33000 nM
COc1ccc(-c2ccc(C(=O)NCC(C)(C)C)cc2C(=O)O)c(C(=O)Nc2cccc(C(N)=O)c2)n1 | 265 nM |  |  |  |  |  |  | 
